How the values were obtained:
[1] = melting temperature; fluorescence melt of hairpins on a sequencing array, two-state fit, raised by 9.35 °C to match UV melts; settings: sodium 0.088 M
Outline: (§1)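 In 50 mM Na-HEPES pH 8.0 containing 25 mM NaCl, hairpins from the library on a sequenced MiSeq flow cell were imaged for Cy3 fluorescence at 2.5 °C steps up to 60 °C, with Cy3 and quencher oligos annealed. After normalisation to pre-quench Cy3 and to control constructs, two-state fits with bootstrapping gave melting temperature and folding enthalpy. Four replicates were combined by inverse-variance weighting, and fitted temperatures were shifted up by 9.35 °C to match UV melts.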

[2] = folding enthalpy; higher = less favourable; fluorescence melt of hairpins on a sequencing array, two-state fit; settings: sodium 0.088 M
Outline: as §1

Sequence	Tm [1]	folding enthalpy [2]
GCAAGCGAAAGCTCCTGC ((((((....)))..)))	30.9 °C	-10.1 kcal/mol
GCAAGCGAAAGCTCGTGC ((((((....)))..)))	37.4 °C	-15.1 kcal/mol
GCAAGCGAAAGCTGTGC ((((((....))).)))	55.9 °C	-15.8 kcal/mol
GCAAGCGCGAAAGCGTGC (((..(((....))))))	47.5 °C	-12.5 kcal/mol
GCAAGGCGAAAGCATCGC ((.(.((....)).).))	37.3 °C	-14.4 kcal/mol
GCAAGGCGAAAGCCATGC (((.(((....))).)))	57.9 °C	-32.8 kcal/mol
GCAAGGCGAAAGCCCAGC ((..(((....)))..))	45.9 °C	-13.1 kcal/mol
GCAAGGCGAAAGCCCCGC ((..(((....)))..))	37 °C	-10.7 kcal/mol
GCAAGGCGAAAGCCCGGC ((..(((....)))..))	45.9 °C	-17.4 kcal/mol
GCAAGGCGAAAGCCGAGC ((..(((....)))..))	65 °C	-29.1 kcal/mol
GCAAGGCGAAAGCCGTGC (((.(((....))).)))	68 °C	-22.8 kcal/mol
GCAAGGCGAAAGCTTCGC ((.(.((....)).).))	40.9 °C	-12.2 kcal/mol
GCAAGGGAAACCTTGC ((((((....))))))	60.1 °C	-37.9 kcal/mol
GCAAGGGGAAACCCCTAC (.(.(((....))).).)	28.7 °C	-12 kcal/mol
GCAAGTCGAAAGACCTGC (((.(((....))).)))	47.9 °C	-29.6 kcal/mol
GCAATCGAAAGATAATGC ((((((....)))..)))	27.8 °C	-16.3 kcal/mol
GCAATCGAAAGATAGTGC ((((((....)))..)))	32 °C	-22.9 kcal/mol
GCAATCGAAAGATCGTGC ((((((....)))..)))	28 °C	-16.1 kcal/mol
GCAATCGGAAACGATTAC (.(((((....))))).)	38 °C	-16.1 kcal/mol
GCAATGCGAAAGCAGGGC ((..(((....)))..))	60.9 °C	-25.4 kcal/mol
GCAATGCGAAAGCAGTGC (((.(((....))).)))	65.6 °C	-33.6 kcal/mol
GCAATGCGAAAGCCGTGC (((..((....))..)))	35.4 °C	-20.4 kcal/mol
GCAATGCGAAAGCCTTGC ((((.((....)).))))	53.9 °C	-27.6 kcal/mol

Sequence	Tm [1]	folding enthalpy [2]
GCAATGCGAAAGCTCTGC (((..((....))..)))	37.2 °C	-16.1 kcal/mol
GCAATGCGAAAGCTTAGC ((.(.((....)).).))	36.4 °C	-15.9 kcal/mol
GCAATGGAAACATTGC ((((((....))))))	58.1 °C	-42.1 kcal/mol
GCAATGGGAAACCACTGC (((.(((....))).)))	39.1 °C	-28.6 kcal/mol
GCAATTCGAAAGAACTGC (((.(((....))).)))	43.4 °C	-31.4 kcal/mol
GCACAACGAAAGTTTGC (((.(((....))))))	44.5 °C	-25.6 kcal/mol
GCACAACGAAAGTTTTGC (((.(((....))).)))	46.9 °C	-37.7 kcal/mol
GCACAAGAAATTGTGC ((((((....))))))	57.3 °C	-36 kcal/mol
GCACAAGGAAACTTATGC (((.(((....))).)))	29.4 °C	-18.7 kcal/mol
GCACAAGGAAACTTGCGC ((.((((....)))).))	48.4 °C	-37.9 kcal/mol
GCACACCCGAAAGGGTGC (((..(((....))))))	38.6 °C	-5.94 kcal/mol
GCACACGAAAGTGATTGC ((((((....)))..)))	39.8 °C	-18.5 kcal/mol
GCACACGAAAGTGTTGC ((((((....))).)))	53.8 °C	-32.5 kcal/mol
GCACACGGAAACGCATGC (((..((....))..)))	26.4 °C	-12.7 kcal/mol
GCACACGGAAACGCGTGC ((((.((....)).))))	57 °C	-47.3 kcal/mol
GCACACGGAAACGTGCGC ((.((((....)))).))	60.5 °C	-42.2 kcal/mol
GCACAGCGAAAGCAGGGC ((.(.((....)).).))	62.5 °C	-25.8 kcal/mol
GCACAGCGAAAGCCGGGC ((.(.((....)).).))	55.7 °C	-22.4 kcal/mol
GCACAGCGAAAGCCTTGC (((..((....))..)))	39 °C	-8.82 kcal/mol
GCACAGCGAAAGCGATGC (((..((....))..)))	51.6 °C	-15.8 kcal/mol
GCACAGCGAAAGCTAAGC ((..(((....)))..))	40.4 °C	-12.1 kcal/mol
GCACAGCGAAAGCTCAGC ((..(((....)))..))	33.9 °C	-10.5 kcal/mol
GCACAGCGAAAGCTCTGC (((.(((....))).)))	40.6 °C	-25.6 kcal/mol

Sequence	Tm [1]	folding enthalpy [2]
GCACATACGAAAGTATGC (((..(((....))))))	35.4 °C	-9.91 kcal/mol
GCACATCGAAAGATTTGC (((.(((....))).)))	45.2 °C	-36.1 kcal/mol
GCACCAGGAAACTGATGC (((.(((....))).)))	45 °C	-28.6 kcal/mol
GCACCCGAAAGGGATTGC ((((((....)))..)))	42.3 °C	-18 kcal/mol
GCACCCGAAAGGGCTTGC ((((((....)))..)))	46.6 °C	-14.9 kcal/mol
GCACCCGAAAGGGGATGC ((((((....)))..)))	50.8 °C	-19.6 kcal/mol
GCACCCGGAAACGAGCGC ((.(.((....)).).))	34.7 °C	-29.2 kcal/mol
GCACCCGGAAACGGACGC ((..(((....)))..))	38.7 °C	-19.6 kcal/mol
GCACCGACGAAAGTCTGC (((..(((....))))))	35.3 °C	-16.7 kcal/mol
GCACCGCGAAAGCCATGC (((..((....))..)))	28.6 °C	-9.79 kcal/mol
GCACCGCGAAAGCGTAGC ((..(((....)))..))	41.2 °C	-12.3 kcal/mol
GCACCGCGAAAGCGTGGC ((..(((....)))..))	56.1 °C	-16.5 kcal/mol
GCACCGCGAAAGCGTTGC (((.(((....))).)))	56.3 °C	-42.6 kcal/mol
GCACCGCGAAAGCTATGC (((..((....))..)))	31.1 °C	-12.8 kcal/mol
GCACCGCGAAAGCTGTGC ((((.((....)).))))	66.2 °C	-32.1 kcal/mol
GCACCGGGAAACCGGCGC ((.((((....)))).))	59.6 °C	-41.3 kcal/mol
GCACCGGGAAACTGGTGC (((((.(....).)))))	61.2 °C	-41 kcal/mol
GCACCTGCGAAAGCATGC (((..(((....))))))	33.6 °C	-9.15 kcal/mol
GCACCTGGAAACAGACGC ((..(((....)))..))	29.2 °C	-15.3 kcal/mol
GCACGACGAAAGTCTGC (((.(((....))))))	52.4 °C	-20.8 kcal/mol
GCACGAGAAATCGTGC ((((((....))))))	68.6 °C	-32 kcal/mol
GCACGCCGAAAGGCTGC (((.(((....))))))	64.6 °C	-21.8 kcal/mol
GCACGCCGAAAGGCTTGC (((.(((....))).)))	58.3 °C	-28.7 kcal/mol

Sequence	Tm [1]	folding enthalpy [2]
GCACGCGAAAGCGAATGC ((((((....)))..)))	49.2 °C	-18.6 kcal/mol
GCACGCGAAAGCGCTTGC ((((((....)))..)))	42.8 °C	-13.3 kcal/mol
GCACGCGAAAGCGGTTGC ((((((....)))..)))	49.5 °C	-13.3 kcal/mol
GCACGCGAAAGCGTTGC ((((((....))).)))	64.7 °C	-17.8 kcal/mol
GCACGCGGAAACGCGTAC (.(((((....))))).)	48.1 °C	-10.1 kcal/mol
GCACGGCGAAAGCACTGC (((..((....))..)))	40.5 °C	-20.1 kcal/mol
GCACGGCGAAAGCCAAGC ((..(((....)))..))	46.6 °C	-15.4 kcal/mol
GCACGGCGAAAGCCATGC (((.(((....))).)))	55.1 °C	-36 kcal/mol
GCACGGCGAAAGCTATGC (((..((....))..)))	42.1 °C	-19.9 kcal/mol
GCACGTCGAAAGACTTGC (((.(((....))).)))	51.1 °C	-40.6 kcal/mol
GCACGTGCGAAAGCATGC (((..(((....))))))	40.4 °C	-8.57 kcal/mol
GCACGTGGAAACACGCGC ((.((((....)))).))	57.5 °C	-38.4 kcal/mol
GCACGTGGAAACATGTGC ((((.((....)).))))	56.9 °C	-36.8 kcal/mol
GCACTAACGAAAGTTTGC (((..(((....))))))	32.7 °C	-15 kcal/mol
GCACTACGAAAGTATGC (((.(((....))))))	43 °C	-25.5 kcal/mol
GCACTAGGAAACTAGTAC (.(((((....))))).)	31 °C	-20.8 kcal/mol
GCACTATCGAAAGATTGC (((..(((....))))))	30.6 °C	-17.7 kcal/mol
GCACTCGAAAGAGATTGC ((((((....)))..)))	34.2 °C	-15.2 kcal/mol
GCACTCGAAAGAGGATGC ((((((....)))..)))	40.1 °C	-22.4 kcal/mol
GCACTCGCGAAAGCGTGC (((..(((....))))))	50.5 °C	-14.7 kcal/mol
GCACTGCGAAAGCACAGC ((..(((....)))..))	29.2 °C	-11.6 kcal/mol
GCACTGCGAAAGCACTGC (((.(((....))).)))	44.4 °C	-28.1 kcal/mol

Source: the array DNA melting data of Ke et al. (doi:10.1101/2024.01.08.574731)
